Assay [1] has as its system Serratia marcescens. Kind of assay: Minimum inhibitory concentration against Serratia marcescens. The assay is classed as functional. Put shortly: (§1)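 Agar dilution on defined peptide susceptibility medium with peptide in serial twofold dilutions. Strains subcultured on blood or chocolate agar. Inoculum from overnight culture in liquid peptide medium, diluted to approx 1×10^7 cfu/mL, applied by Steers replicator. Plates incubated overnight at 37 °C. MIC taken as lowest concentration permitting fewer than ten colonies at 16–18 h.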

Assay [2] concerns Proteus mirabilis. Kind of assay: Minimum inhibitory concentration against Proteus mirabilis. The assay is classed as functional. In a few lines: as §1
Assay [3] concerns Enterobacter cloacae. Kind of assay: Minimum inhibitory concentration against Enterobacter cloacae. The assay is classed as functional. In a few lines: as §1
For assay [4], the system named is Pseudomonas aeruginosa. Kind of assay: Minimum inhibitory concentration against Pseudomonas aeruginosa. The class given is functional. Put shortly: as §1
Assay [5] relates to Salmonella typhimurium. Kind of assay: Minimum inhibitory concentration against Salmonella Typhimurium. The class given is functional, Salmonella enterica subsp. enterica serovar Typhimurium. To be noted: Salmonella enterica. In a few lines:
as §1

The subject of assay [6] is Streptococcus agalactiae. Kind of assay: Minimum inhibitory concentration against Streptococcus agalactiae. The assay is classed as functional. In a few lines:
(§2)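 Agar dilution on defined peptide susceptibility medium with hemin (25 μg/mL), NAD (25 μg/mL) and Isovitalex (1%) added, peptide in serial twofold dilutions. Colonies from overnight chocolate or blood agar resuspended in liquid peptide medium to 10⁸ cfu/mL, applied by Steers replicator. Incubation overnight at 37 °C under 7% CO₂. MIC: lowest concentration giving fewer than ten colonies at 16–18 h.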

For assay [7], the system named is Morganella morganii. Kind of assay: Minimum inhibitory concentration against Morganella morganii. The class given is functional. In a few lines: as §1
Assay [8] concerns Shigella flexneri. Kind of assay: Minimum inhibitory concentration against Shigella flexneri. The assay is classed as functional. Put shortly: as §1
Assay [9] has as its system Klebsiella pneumoniae. Kind of assay: Minimum inhibitory concentration against Klebsiella pneumoniae. The class given is functional. Put shortly:
as §1

Assay [10] concerns Staphylococcus epidermidis. Kind of assay: Minimum inhibitory concentration against Staphylococcus epidermidis. The class given is functional. Put shortly:
as §1

The subject of assay [11] is Staphylococcus aureus. Kind of assay: Minimum inhibitory concentration against Staphylococcus aureus. The assay is classed as functional. Put shortly: as §1
Assay [12] relates to Streptococcus pyogenes. Kind of assay: Minimum inhibitory concentration against Streptococcus pyogenes. The assay is classed as functional. Put shortly:
as §2

The test system of assay [13] is Escherichia coli. Kind of assay: Minimum inhibitory concentration against Escherichia coli. The class given is functional. Put shortly: as §1
The subject of assay [14] is Haemophilus influenzae. Kind of assay: Minimum inhibitory concentration against Hemophilus influenzae. The assay is classed as functional. In a few lines:
as §2

In assay [15] the test system is Enterococcus faecalis. Kind of assay: Minimum inhibitory concentration against Streptococcus faecalis. The class given is functional. In a few lines: as §1
Assay [16] relates to Klebsiella aerogenes. Kind of assay: Minimum inhibitory concentration against Enterobacter aerogenes. The assay is classed as functional. In a few lines:
as §1

≈ marks a conversion by molar mass, not a printed value. Where a SMILES comes first, the peptide text is derived from it. [ ]: non-standard residue; d: D form. Pra = C#CC[C@H](N)C(=O)O Where only a bound is given, the exact number is not on record here.

As for `C#CCC(NC(=O)[C@H](N)CCl)C(=O)O.O=C(O)C(F)(F)F` (some centres undefined), the MIC in assay [1], in assay [2], in assay [3], in assay [4], in assay [5] and in [6] was > 100 µg/mL in each case. The MIC in assay [7], in [8], in [9], in [10], in assay [11] and in assay [12] was > 100 µg/mL in each case. In addition, the MIC in assay [13], in assay [14], in assay [15] and in assay [16] was > 100 µg/mL throughout.

`C#CC[C@H](NC(=O)[C@@H](N)CCl)C(=O)O.O=C(O)C(F)(F)F`: the MIC was > 100 µg/mL in assay [1]; > 100 µg/mL in assay [2]; 25 µg/mL in [3]; > 100 µg/mL in [4]; > 100 µg/mL in [5]; 0.39 µg/mL in assay [6]. In addition, the MIC in [7] is > 100 µg/mL; in assay [8], 3.12 µg/mL; in assay [9], > 100 µg/mL; in assay [10], 0.05 µg/mL; in assay [11] it was 0.1 µg/mL; in assay [12], 25 µg/mL. For the same compound, the MIC in assay [13] came to 3.12 µg/mL; in [14], 1.56 µg/mL; in [15], 3.12 µg/mL; in assay [16] it was 25 µg/mL.

For the compound `C#CC[C@H](N)C(=O)O`, the MIC in assay [1], in assay [2], in assay [3], in assay [4], in [5] and in [6] was > 100 µg/mL each time. Further, the MIC in assay [7], in assay [8], in assay [9], in [10], in assay [11] and in assay [12] was > 100 µg/mL each time. In addition, the MIC in assay [13], in assay [14], in assay [15] and in assay [16] was > 100 µg/mL throughout.

Regarding `C#CC[C@@H](N)C(=O)N[C@@H](C)C(=O)O.O=C(O)C(F)(F)F`, the MIC in [1], in assay [2], in assay [3], in assay [4], in [5] and in assay [6] was > 100 µg/mL each time. In addition, the MIC in assay [7], in [8], in assay [9], in assay [10], in assay [11] and in assay [12] was > 100 µg/mL each time. The MIC in assay [13], in assay [14], in assay [15] and in assay [16] was > 100 µg/mL in each case.

As to `C#CC[C@@H](NC(=O)[C@H](N)CCl)C(=O)O.O=C(O)C(F)(F)F`, the MIC in assay [1], in [2], in assay [3], in assay [4], in assay [5] and in assay [6] was > 100 µg/mL each time. Further, the MIC in [7], in [8], in assay [9], in assay [10], in assay [11] and in assay [12] was > 100 µg/mL throughout. The MIC in [13], in [14], in assay [15] and in [16] was > 100 µg/mL throughout.

In the case of `C[C@@H](N)C(=O)N[C@H](CCl)C(=O)O.O=C(O)C(F)(F)F`, the MIC in [1], in [2], in assay [3], in assay [4], in [5] and in [6] was > 100 µg/mL in each case. In addition, the MIC in assay [7], in [8], in assay [9], in [10], in [11] and in assay [12] was > 100 µg/mL in each case. The MIC in [13], in assay [14], in assay [15] and in assay [16] was > 100 µg/mL throughout.

As to `N[C@@H](CCl)C(=O)N[C@@H](CCl)C(=O)O.O=C(O)C(F)(F)F`, the MIC in [1] is > 100 µg/mL; in assay [2], 50 µg/mL; in [3], 12.5 µg/mL; in [4] it was > 100 µg/mL; in assay [5], > 100 µg/mL; in [6], 0.39 µg/mL. Further, the MIC was 50 µg/mL in [7]; 12.5 µg/mL in [8]; > 100 µg/mL in assay [9]; 0.05 µg/mL in assay [10]; 0.05 µg/mL in assay [11]; 1.56 µg/mL in [12]. For the same compound, the MIC in [13] came to 1.56 µg/mL; in assay [14], 1.56 µg/mL; in [15] it was 3.12 µg/mL; in assay [16], 25 µg/mL.

Regarding `C#CC[C@H](NC(=O)[C@@H](N)CC#C)C(=O)O.O=C(O)C(F)(F)F` (H-[Pra]-[Pra]-OH), the MIC is > 100 µg/mL in [1]; > 100 µg/mL in [2]; 50 µg/mL in assay [3]; > 100 µg/mL in [4]; > 100 µg/mL in [5]; 3.12 µg/mL in assay [6]. For the same compound, the MIC is > 100 µg/mL in assay [7]; 12.5 µg/mL in assay [8]; > 100 µg/mL in [9]; 0.78 µg/mL in assay [10]; 3.12 µg/mL in assay [11]; > 100 µg/mL in [12]. Besides, the MIC was 25 µg/mL in assay [13], > 100 µg/mL in assay [14], > 100 µg/mL in assay [15] and > 100 µg/mL in assay [16].

Take `N[C@@H](CCl)C(=O)O`: the MIC was > 100 µg/mL in assay [1]; > 100 µg/mL in assay [2]; > 100 µg/mL in assay [3]; > 100 µg/mL in assay [4]; > 100 µg/mL in assay [5]; 3.12 µg/mL (≈ 25.3 µM) in [6]. The MIC in [7] is > 100 µg/mL; in assay [8], > 100 µg/mL; in [9] it was > 100 µg/mL; in assay [10], 25 µg/mL (≈ 202 µM); in assay [11], 3.12 µg/mL (≈ 25.3 µM); in assay [12] it was 3.12 µg/mL (≈ 25.3 µM). Moreover, the MIC in assay [13], in assay [14], in [15] and in [16] was > 100 µg/mL in each case.

`CSCC[C@H](N)C(=O)N[C@@H](CCl)C(=O)O.O=C(O)C(F)(F)F`: the MIC was 50 µg/mL in assay [1]; 100 µg/mL in assay [2]; 6.25 µg/mL in assay [3]; > 100 µg/mL in assay [4]; > 100 µg/mL in assay [5]; 0.2 µg/mL in assay [6]. Further, the MIC is 50 µg/mL in assay [7]; > 100 µg/mL in assay [8]; > 100 µg/mL in assay [9]; 0.025 µg/mL in [10]; 0.025 µg/mL in assay [11]; > 100 µg/mL in assay [12]. Further, the MIC in assay [13] was determined as 1.56 µg/mL; in assay [14], 0.78 µg/mL; in assay [15] it was 0.39 µg/mL; in assay [16] it was 6.25 µg/mL.

`C[C@H](N)C(=O)N[C@H](CCl)C(=O)O.O=C(O)C(F)(F)F`: the MIC in [1], in assay [2], in assay [3], in assay [4], in assay [5] and in [6] was > 100 µg/mL each time. The MIC in assay [7], in [8], in assay [9], in assay [10], in assay [11] and in assay [12] was > 100 µg/mL each time. Besides, the MIC in assay [13], in [14], in assay [15] and in assay [16] was > 100 µg/mL in each case.

As to `C#CC[C@H](NC(=O)[C@H](C)N)C(=O)O.O=C(O)C(F)(F)F`, the MIC in assay [1] is > 100 µg/mL; in [2] it was > 100 µg/mL; in assay [3], > 100 µg/mL; in assay [4], > 100 µg/mL; in assay [5], > 100 µg/mL; in assay [6], 100 µg/mL. The MIC is > 100 µg/mL in assay [7]; > 100 µg/mL in assay [8]; > 100 µg/mL in assay [9]; 1.56 µg/mL in assay [10]; > 100 µg/mL in [11]; > 100 µg/mL in assay [12]. The MIC in [13] was > 100 µg/mL; in [14] it was > 100 µg/mL; in assay [15] it was 100 µg/mL; in assay [16] it was > 100 µg/mL.

For the compound `N[C@H](CCl)C(=O)O`, the MIC in assay [1] was 25 µg/mL (≈ 202 µM); in assay [2] it was > 100 µg/mL; in assay [3], 100 µg/mL (≈ 809 µM); in [4] it was > 100 µg/mL; in assay [5], 100 µg/mL (≈ 809 µM); in assay [6], 12.5 µg/mL (≈ 101 µM). Also, the MIC is > 100 µg/mL in assay [7]; 50 µg/mL (≈ 405 µM) in assay [8]; 100 µg/mL (≈ 809 µM) in assay [9]; 25 µg/mL (≈ 202 µM) in assay [10]; 12.5 µg/mL (≈ 101 µM) in assay [11]; 12.5 µg/mL (≈ 101 µM) in assay [12]. In addition, the MIC was 6.25 µg/mL (≈ 50.6 µM) in [13], 6.25 µg/mL (≈ 50.6 µM) in assay [14], 50 µg/mL (≈ 405 µM) in [15] and 12.5 µg/mL (≈ 101 µM) in assay [16].

Take `C#CC[C@@H](N)C(=O)O`: the MIC in [1], in [2], in [3], in assay [4], in assay [5] and in assay [6] was > 100 µg/mL in each case. The MIC was > 100 µg/mL in [7]; > 100 µg/mL in assay [8]; > 100 µg/mL in [9]; > 100 µg/mL in assay [10]; 50 µg/mL (≈ 442 µM) in assay [11]; > 100 µg/mL in assay [12]. Further, the MIC in assay [13], in assay [14], in [15] and in [16] was > 100 µg/mL in each case.

The record behind these values is ChEMBL document CHEMBL1122413, “Chloralanyl and propargylglycyl dipeptides. Suicide substrate containing antibacterials” (1983).
